Compounds with a hit are over-represented: about 2% of the library has one in this group of screens.
S100A4 inh HTS: S100A4-myosin IIA interaction inhibition. P26447. S100A4/TAMRA-MyoIIA peptide fluorescence polarization. inhibition, % at 10.7 µM. actives 0.14% (n = 360,000). AID 652163;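 active = mean inhibition of at least 70% across replicates, with every replicate also reaching that level; inconclusive = mean inhibition reaches 70% but some replicates fall short; inactive = mean inhibition below 70%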
Target sequence (P26447 whole entry, looked up): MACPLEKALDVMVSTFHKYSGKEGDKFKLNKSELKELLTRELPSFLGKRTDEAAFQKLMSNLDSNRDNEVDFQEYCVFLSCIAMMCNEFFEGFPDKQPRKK
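Material: S100A4 monomer (human). Medium: Calcium-containing HEPES buffer, pH 7.2. Probe or stimulus: labelled myosin peptide probe, 5 nM. Compound dosing: one concentration per compound. Timing: polarization read 5 min after assay mix addition, stable 5–60 min. Benchmarks: DMSO as neutral control, TFP as positive control.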
DENV2 CPE: protects cells from dengue virus 2 cytopathic effect; DENV2-infected cells, cytopathic effect rescue, plate reader; actives 1.7% (n = 350,000); AID 651640; CPE inhibition, % at 9.99 µM; in the data active = CPE inhibition above about 20%, passing the limit was not always enough; inconclusive = no clear call, values can overlap the other calls; tested in BHK-21 cells;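 also: 0% = median of neutral control wells and 100% = median of positive control wells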
E-sel inducer: induces E-selectin expression in human endothelial cells | P16581 | activation, % at 7.58 µM | actives 0.37% (n = 260,000) | HUVEC E-selectin immunofluorescence imaging; normalized: neutral wells 0, TNF-alpha wells 100;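 active = mean E-selectin-positive cell signal at least 10% of the positive control, reached in at least 60% of replicates, without over 20% cell loss; inconclusive = no rule given, readout overlaps actives, possibly toxicity-flagged; inactive = the rest, including those meeting only one limit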
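Assay system: HUVEC, human umbilical vein endothelial cells / Amount: 3,000 HUVEC/well / Controls: TNF-alpha positive control, DMSO neutral control / Compound dosing: single concentration / Medium: EGM-2 over gelatin coat / Evaluation: percent E-selectin-positive cells / Signal: immunofluorescence imaging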
XiGFP reactiv: X-chromosome reactivation activator | activation, % at 7.58 µM | XiGFP mouse fibroblasts, % GFP-positive cells imaging, 3 d; cells co-treated with 5-aza-dC sensitizer; scaled so ellipticine positive control = 100% | actives 0.055% (n = 360,000);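 active = mean normalized replicate activation at least 10% and every replicate at or above 10%; inconclusive = only one of the two criteria met; inactive = mean below 10% and not all replicates reach 10%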;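 also: 0% = median of on-plate neutral control wells and 100% = ellipticine 6 µM median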
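Material: XiGFP fibroblasts, SV40-immortalized. Buffer or medium: DMEM plus 5-aza-dC sensitizer. Compound: single concentration per compound, delivered by pin transfer. Times: 3 days compound exposure. Controls: ellipticine 6 µM.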
* hit, by the source's call; ? = inconclusive; . = not tested or not shown; + = active, no number; ! = not confirmed by another sample.

SMILES	S100A4 inh HTS	DENV2 CPE	E-sel inducer	XiGFP reactiv
CN(CC(=O)NCc1ccccc1Cl)CC(=O)Nc1ccccc1Br	1	6	.	0
Cn1c(O)c(/C=N/Nc2ccccc2)c(=O)n(C)c1=O	1	14	.	0
Cc1noc(C)c1NC(=O)N(C)C[C@@H]1Oc2ccc(NC(=O)c3ccncc3)cc2C(=O)N([C@@H](C)CO)C[C@H]1C	9	8	6	0
CN1CCCN(c2cc(-c3ccc4ccccc4c3)nc3ccnn23)CC1	139*	4	150*	0
COc1ccc(C#Cc2ccc([C@H]3[C@H]4CN(S(=O)(=O)c5ccccc5)CCCCN4[C@H]3CO)cc2)cc1	123*	-8	0	0
CC(C)(C)NC(=O)C(c1ccncc1)n1c(=O)c(-c2ccco2)nc2ccccc21 (stereo not drawn)	-5	31*	0	0
COC(=O)[C@@H](Cc1ccccc1)NC(=O)CC[C@H]1O[C@@H](n2cc(C)c(=O)[nH]c2=O)C[C@@H]1O	4	14	0	0
CC1(C(=O)NNC(=O)c2ccc(=O)oc2)CC1Br (stereo not drawn)	-8	6	0	0
O=C(Cc1cccc(NC(=O)C2CCCN(C(=O)C3CC3)C2)c1)Nc1cccc(C(=O)N2CCCC2)c1 (stereo not drawn)	1	-12	0	0
O=c1c([N+](=O)[O-])c(O)c2cccc3c2n1CCC3	4	-2	?	0
N#Cc1ccc(-c2ccc([C@@H]3[C@H](CO)N4CCCCN(S(=O)(=O)c5ccccc5)C[C@@H]34)cc2)cc1	-3	23*	0	0
Cc1noc(C)c1S(=O)(=O)Nc1ccc2c(c1)C(=O)N([C@H](C)CO)C[C@@H](C)[C@@H](CN(C)Cc1ccc(C(=O)O)cc1)OCCCC[C@@H](C)O2	-1	38*	0	0
O=C(N[C@@H]1CC[C@@H](CCn2cc(C3(O)CCCC3)nn2)O[C@H]1CO)C1CCCC1	1	21*	0	0
C[C@@H]1CN([C@@H](C)CO)C(=O)c2c(c3ccccc3n2C)-c2ccccc2CO[C@@H]1CN(C)Cc1cccc(F)c1	25	7	-1	0
CC=Cc1ccc2n(c1=O)C[C@@H]1[C@@H](CO)[C@H](C(=O)N3CCc4ccccc4C3)N(C(=O)CC)[C@H]21 (mixture of isomers)	-2	?	0	0
O=C(Nc1ccccc1)N1C[C@H]2[C@@H](c3ccccc31)[C@H](CO)N2Cc1ccccc1	3	57*	0	0
CN(C)N1C(N)=C(C#N)C(c2ccccc2)C2=C1CC(C)(C)CC2=O (stereo not drawn)	-4	46*	0	0
Cc1ccccc1CN(C)CCS(=O)(=O)c1cc(Cl)ccc1Cl	-3	-6	0	0
COC(=O)c1ccccc1-c1c2ccc(=N)cc-2oc2cc(N)ccc12	+	0	.	2
C[C@@H]1CN([C@H](C)CO)C(=O)c2cccc(NC(=O)c3cnccn3)c2O[C@@H]1CN(C)Cc1ccc(C(F)(F)F)cc1	-6	4	.	0
Cc1ccc(S(=O)(=O)N2CCN(C(=O)c3cc(=O)c4ccccc4o3)CC2)cc1	-2	6	-3	0
Cc1cccc(-c2cc(N3CCCN(C)CC3)n3nccc3n2)c1	112*	1	69*	0
COc1ccc2c3c([nH]c2c1)[C@H](CO)N(C(=O)c1ccc(F)cc1)CC31CN(Cc2cccnc2)C1	-28	45*	0	0
COc1ccc(-c2cc3c(c4c2ccn4C)C2CCC3C2)cc1 (stereo not drawn)	7	18	0	0
COC(=O)[C@]12CCCCC=C1N(Cc1cccc3ccccc13)C(=O)[C@H](CC(=O)N1CCSCC1)C2	6	32*	0	0
SMILES	S100A4 inh HTS	DENV2 CPE	E-sel inducer	XiGFP reactiv
CCOc1ccc(Oc2c(/C=N/NC(=O)COc3ccccc3OC)c(C)nn2-c2ccccc2)cc1	.	.	0	0
CCN(C(=O)CCCCC(=O)N(CC)c1ccccc1)c1ccccc1	-1	0	0	0
C[C@@H]1CCCCO[C@H](CN(C)Cc2ccncc2)[C@H](C)CN([C@@H](C)CO)C(=O)c2cc(NS(=O)(=O)c3cn(C)cn3)ccc2O1	13	7	0	0
N#C/C(=C/c1ccccc1)C(=O)NCc1ccccc1	-9	8	0	0
CC(C)(C)NC(=O)COc1coc(CN2CCN(Cc3ccccc3)CC2)cc1=O	-2	57*	0	0
Cc1ccc(NS(=O)(=O)c2csc(C(N)=O)c2)cc1C	3	18	.	0
O=C(Nc1cccc(S(=O)(=O)N2CCCCCC2)c1)c1ccc2ccccc2n1	2	22*	.	0
CCCCC[C@@H]1C=C(C(=O)O)[C@H](c2ccc3c(c2)OCO3)N1S(=O)(=O)c1ccc(C)cc1	-1	31*	.	0
CCC1C(=O)CC(c2ccccc2)NC1c1ccccc1 (stereo not drawn)	0	6	0	0
Cc1cccc(-c2ccc([C@@H]3[C@@H](CO)N4C(=O)CN(C(=O)c5cccnc5)C[C@H]34)cc2)c1	3	21*	0	0
N#CC1(NC(=O)CN2C(=O)NC(c3ccccc3)(c3ccccc3)C2=O)CCCC1	4	-7	-1	0
O=C(OCC(=O)N1CCc2ccccc21)[C@@H]1CC(O)CN1S(=O)(=O)c1ccccc1[N+](=O)[O-] (stereo partly drawn)	7	?	0	0
O=[N+]([O-])c1cccc(CN2C[C@@]34C=C[C@@H](C[C@@H]3S2(=O)=O)O4)c1	8	0	.	1
COc1ccc(S(=O)(=O)N(C)C[C@H]2Oc3ccc(NC(=O)Nc4c(C)noc4C)cc3C(=O)N([C@H](C)CO)C[C@@H]2C)cc1	-6	-10	55*!	0
C[C@H](CO)N1C[C@H](C)[C@H](CN(C)C(=O)Nc2ccc3c(c2)OCO3)Oc2ccc(NC(=O)CCCCCC(=O)Nc3ccccc3N)cc2CC1=O	-6	3	392*	0

Bioassay records from PubChem BioAssay.
